Results: the M2OR odorant receptor database

What was measured:
Settings in all cases: stereoisomer not certain
OR9A4 (Homo sapiens) = biological target: T1, OR9A4 (Homo sapiens) (UniProt Q8NGU2)
T1 sequence (whole entry): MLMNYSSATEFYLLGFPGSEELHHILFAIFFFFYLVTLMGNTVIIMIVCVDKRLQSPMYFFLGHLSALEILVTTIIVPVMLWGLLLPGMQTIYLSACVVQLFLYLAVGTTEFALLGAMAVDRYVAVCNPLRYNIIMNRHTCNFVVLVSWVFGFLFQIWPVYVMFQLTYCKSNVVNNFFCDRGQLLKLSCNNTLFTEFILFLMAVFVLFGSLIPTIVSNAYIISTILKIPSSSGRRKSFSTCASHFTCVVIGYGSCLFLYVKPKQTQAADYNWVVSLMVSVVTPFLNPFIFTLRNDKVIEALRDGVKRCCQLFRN
Outline: (§1)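 Transient luciferase assays in mammalian cell lines were common, though methods varied by source. The values come from published papers and their supplementary material, with extra details from the original authors when needed. Responsive refers to a measured signal the original authors judged statistically different from baseline, and non-responsive (inactive) to the remainder.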

OR9G1 (Homo sapiens) = biological target: T2, OR9G1 (Homo sapiens) (UniProt Q8NH87)
T2 sequence (whole entry): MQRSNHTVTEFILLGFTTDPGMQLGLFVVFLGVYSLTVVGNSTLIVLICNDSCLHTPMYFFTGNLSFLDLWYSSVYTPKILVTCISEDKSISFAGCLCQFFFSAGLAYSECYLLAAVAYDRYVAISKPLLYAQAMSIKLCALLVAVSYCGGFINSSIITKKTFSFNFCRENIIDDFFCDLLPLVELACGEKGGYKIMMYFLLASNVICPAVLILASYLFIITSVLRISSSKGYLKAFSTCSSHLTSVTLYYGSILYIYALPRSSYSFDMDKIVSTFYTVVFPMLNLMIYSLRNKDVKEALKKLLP
Outline: as §1

OR9G4 (Homo sapiens) = biological target: T3, OR9G4 (Homo sapiens) (UniProt Q8NGQ1)
T3 sequence (whole entry): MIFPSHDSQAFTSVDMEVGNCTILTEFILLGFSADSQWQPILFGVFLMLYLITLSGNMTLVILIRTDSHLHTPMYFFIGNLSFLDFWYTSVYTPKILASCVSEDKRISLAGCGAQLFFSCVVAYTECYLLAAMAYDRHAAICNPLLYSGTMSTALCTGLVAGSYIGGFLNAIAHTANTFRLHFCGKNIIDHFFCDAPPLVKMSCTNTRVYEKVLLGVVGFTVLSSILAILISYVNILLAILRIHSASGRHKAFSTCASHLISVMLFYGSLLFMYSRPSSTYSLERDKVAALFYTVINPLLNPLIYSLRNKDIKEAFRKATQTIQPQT
Outline: as §1

OR9G9 (Homo sapiens) = biological target: T4, OR9G9 (Homo sapiens) (UniProt P0C7N8)
T4 sequence (whole entry): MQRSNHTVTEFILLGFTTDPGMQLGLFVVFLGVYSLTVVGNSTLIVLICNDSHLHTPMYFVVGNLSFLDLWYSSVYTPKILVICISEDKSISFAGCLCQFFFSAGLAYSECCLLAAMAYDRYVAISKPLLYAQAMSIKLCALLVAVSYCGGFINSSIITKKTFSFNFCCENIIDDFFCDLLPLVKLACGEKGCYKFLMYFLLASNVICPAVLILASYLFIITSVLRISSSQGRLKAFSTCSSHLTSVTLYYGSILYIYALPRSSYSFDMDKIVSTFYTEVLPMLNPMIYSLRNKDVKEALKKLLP
Outline: as §1

OR9I1 (Homo sapiens) = biological target: T5, OR9I1 (Homo sapiens) (UniProt Q8NGQ6)
T5 sequence (whole entry): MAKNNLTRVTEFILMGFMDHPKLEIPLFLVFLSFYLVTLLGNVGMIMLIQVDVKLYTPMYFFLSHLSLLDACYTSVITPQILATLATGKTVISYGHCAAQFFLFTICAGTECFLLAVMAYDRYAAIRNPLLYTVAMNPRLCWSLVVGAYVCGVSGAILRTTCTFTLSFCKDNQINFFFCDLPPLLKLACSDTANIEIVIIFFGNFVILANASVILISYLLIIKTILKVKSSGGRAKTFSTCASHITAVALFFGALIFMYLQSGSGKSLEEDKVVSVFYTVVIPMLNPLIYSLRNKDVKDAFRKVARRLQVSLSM
Outline: as §1

OR9K2 (Homo sapiens) = biological target: T6, OR9K2 (Homo sapiens) (UniProt Q8NGE7)
T6 sequence (whole entry): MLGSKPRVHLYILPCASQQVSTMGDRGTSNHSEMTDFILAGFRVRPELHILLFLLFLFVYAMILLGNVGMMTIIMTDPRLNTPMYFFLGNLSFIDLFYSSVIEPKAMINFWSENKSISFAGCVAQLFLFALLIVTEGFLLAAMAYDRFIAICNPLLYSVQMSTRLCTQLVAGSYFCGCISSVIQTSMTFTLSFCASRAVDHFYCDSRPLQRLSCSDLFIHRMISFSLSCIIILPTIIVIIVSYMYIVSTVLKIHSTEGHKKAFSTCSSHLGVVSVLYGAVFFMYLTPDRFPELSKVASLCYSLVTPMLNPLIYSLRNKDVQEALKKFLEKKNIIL
Outline: as §1

OR9Q1 (Homo sapiens) = biological target: T7, OR9Q1 (Homo sapiens) (UniProt Q8NGQ5)
T7 sequence (whole entry): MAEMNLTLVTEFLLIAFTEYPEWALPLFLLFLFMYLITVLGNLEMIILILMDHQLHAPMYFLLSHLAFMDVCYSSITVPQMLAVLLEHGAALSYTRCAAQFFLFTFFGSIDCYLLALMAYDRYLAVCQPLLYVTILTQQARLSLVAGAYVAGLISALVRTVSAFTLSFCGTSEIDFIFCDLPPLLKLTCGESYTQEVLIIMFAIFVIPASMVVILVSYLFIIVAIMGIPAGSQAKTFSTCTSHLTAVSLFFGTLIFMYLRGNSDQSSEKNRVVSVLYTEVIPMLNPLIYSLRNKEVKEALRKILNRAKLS
Outline: as §1

OR9Q2 (Homo sapiens) = biological target: T8, OR9Q2 (Homo sapiens) (UniProt Q8NGE9)
T8 sequence (whole entry): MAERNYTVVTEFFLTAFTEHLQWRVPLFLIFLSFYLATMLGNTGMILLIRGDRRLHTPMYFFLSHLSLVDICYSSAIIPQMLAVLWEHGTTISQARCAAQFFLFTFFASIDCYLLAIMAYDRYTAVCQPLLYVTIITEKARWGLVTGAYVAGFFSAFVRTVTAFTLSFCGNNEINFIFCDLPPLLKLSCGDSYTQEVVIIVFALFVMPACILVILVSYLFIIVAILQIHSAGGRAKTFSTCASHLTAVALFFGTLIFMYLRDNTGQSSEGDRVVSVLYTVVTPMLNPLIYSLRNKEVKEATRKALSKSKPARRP
Outline: as §1

Or5an6 (Mus musculus) = biological target: T9, Or5an6 (Mus musculus) (UniProt Q8VFV4)
T9 sequence (whole entry): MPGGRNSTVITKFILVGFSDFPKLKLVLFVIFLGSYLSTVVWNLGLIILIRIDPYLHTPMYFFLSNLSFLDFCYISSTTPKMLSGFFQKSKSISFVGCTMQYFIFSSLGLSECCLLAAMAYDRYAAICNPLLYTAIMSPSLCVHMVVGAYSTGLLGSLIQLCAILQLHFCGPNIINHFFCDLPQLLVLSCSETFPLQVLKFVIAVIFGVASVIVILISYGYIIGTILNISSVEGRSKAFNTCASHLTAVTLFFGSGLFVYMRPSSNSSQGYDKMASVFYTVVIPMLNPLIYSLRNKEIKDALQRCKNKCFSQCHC
Outline: as §1

Or10j5 (Mus musculus) = biological target: T10, Or10j5 (Mus musculus) (UniProt Q62007)
T10 sequence (whole entry): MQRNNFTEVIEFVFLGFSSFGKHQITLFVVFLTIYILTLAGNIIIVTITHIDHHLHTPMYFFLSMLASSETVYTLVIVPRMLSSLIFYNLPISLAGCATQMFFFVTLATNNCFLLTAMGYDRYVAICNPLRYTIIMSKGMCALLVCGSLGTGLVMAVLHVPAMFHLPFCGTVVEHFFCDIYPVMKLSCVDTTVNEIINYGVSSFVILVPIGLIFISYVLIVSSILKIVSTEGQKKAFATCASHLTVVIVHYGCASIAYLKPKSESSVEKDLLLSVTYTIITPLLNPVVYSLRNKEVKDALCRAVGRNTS
Outline: as §1

Or1m1 (Mus musculus) = biological target: T11, Or1m1 (Mus musculus) (UniProt Q8VFM9)
T11 sequence (whole entry): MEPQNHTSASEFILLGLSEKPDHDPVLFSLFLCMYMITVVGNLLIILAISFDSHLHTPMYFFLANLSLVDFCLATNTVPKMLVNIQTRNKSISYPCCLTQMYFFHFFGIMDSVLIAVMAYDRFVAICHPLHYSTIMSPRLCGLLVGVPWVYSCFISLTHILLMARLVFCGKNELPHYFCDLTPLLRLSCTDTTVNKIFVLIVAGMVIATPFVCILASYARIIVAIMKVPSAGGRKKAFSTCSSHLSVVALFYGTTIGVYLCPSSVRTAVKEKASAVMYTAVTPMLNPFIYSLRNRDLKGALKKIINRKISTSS
Outline: as §1

Or2c1 (Mus musculus) = biological target: T12, Or2c1 (Mus musculus) (UniProt P23275)
T12 sequence (whole entry): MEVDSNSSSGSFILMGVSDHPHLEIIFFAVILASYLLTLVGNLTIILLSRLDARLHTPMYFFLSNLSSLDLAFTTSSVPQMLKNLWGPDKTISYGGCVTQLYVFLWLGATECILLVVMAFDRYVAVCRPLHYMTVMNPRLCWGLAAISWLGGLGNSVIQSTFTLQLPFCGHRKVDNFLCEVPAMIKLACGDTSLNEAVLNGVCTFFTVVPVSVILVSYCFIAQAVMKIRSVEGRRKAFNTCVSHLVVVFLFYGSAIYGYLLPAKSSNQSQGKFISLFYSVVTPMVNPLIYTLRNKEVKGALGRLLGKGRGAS
Outline: as §1

Or5ar1 (Mus musculus) = biological target: T13, Or5ar1 (Mus musculus) (UniProt Q8VGS3)
T13 sequence (whole entry): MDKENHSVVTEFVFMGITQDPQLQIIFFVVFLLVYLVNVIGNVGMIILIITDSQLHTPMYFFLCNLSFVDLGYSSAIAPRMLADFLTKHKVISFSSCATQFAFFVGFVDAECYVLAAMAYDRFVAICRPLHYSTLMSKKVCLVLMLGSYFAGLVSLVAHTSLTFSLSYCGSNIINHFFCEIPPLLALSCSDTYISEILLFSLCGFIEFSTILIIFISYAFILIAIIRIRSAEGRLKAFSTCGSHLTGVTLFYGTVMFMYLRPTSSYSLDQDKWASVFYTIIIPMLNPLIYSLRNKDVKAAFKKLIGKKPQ
Outline: as §1

Measured: odorant receptor agonist call

CC(=O)c1c(C)c([N+](=O)[O-])c(C(C)(C)C)c([N+](=O)[O-])c1C
active: Or5an6 (Mus musculus)
not listed: Or10j5 (Mus musculus) | Or1m1 (Mus musculus) | Or2c1 (Mus musculus) | Or5ar1 (Mus musculus)
inactive: all other assays above

O=C(O)CCCCCCCCCBr
inactive: Or10j5 (Mus musculus)

CCCCCCO
inactive: Or10j5 (Mus musculus) | Or1m1 (Mus musculus) | Or2c1 (Mus musculus) | Or5ar1 (Mus musculus)

CC(C)=CCCC(C)=CCO
inactive: Or10j5 (Mus musculus) | Or1m1 (Mus musculus) | Or2c1 (Mus musculus) | Or5ar1 (Mus musculus)

CCCCCC(S)C(C)CO (configuration not stated)
not listed: Or5an6 (Mus musculus) | Or10j5 (Mus musculus) | Or1m1 (Mus musculus) | Or2c1 (Mus musculus) | Or5ar1 (Mus musculus)
inactive: all other assays above

CC(CO)CS (configuration not stated)
not listed: Or5an6 (Mus musculus) | Or10j5 (Mus musculus) | Or1m1 (Mus musculus) | Or2c1 (Mus musculus) | Or5ar1 (Mus musculus)
inactive: all other assays above

CCCCCC(=O)C(C)C(C)=O (configuration not stated)
not listed: Or5an6 (Mus musculus) | Or10j5 (Mus musculus) | Or1m1 (Mus musculus) | Or2c1 (Mus musculus) | Or5ar1 (Mus musculus)
inactive: all other assays above
